Data taken from ChEMBL document CHEMBL2169781, “Discovery and biological evaluation of a novel class of dual microsomal prostaglandin E2 synthase-1/5-lipoxygenase inhibitors based on 2-[(4,6-diphenethoxypyrimidin-2-yl)thio]hexanoic acid” (J Med Chem, 2011).

Experiments:
[1] = target: T1, Polyunsaturated fatty acid 5-lipoxygenase (Homo sapiens, UniProt P09917); assay: Inhibition of 5-lipoxygenase-mediated 5(S)-H(p)ETE formation in fMLP-stimulated human PMNL incubated 10 mins prior to fMLP challenge
T1 sequence (P09917 whole entry): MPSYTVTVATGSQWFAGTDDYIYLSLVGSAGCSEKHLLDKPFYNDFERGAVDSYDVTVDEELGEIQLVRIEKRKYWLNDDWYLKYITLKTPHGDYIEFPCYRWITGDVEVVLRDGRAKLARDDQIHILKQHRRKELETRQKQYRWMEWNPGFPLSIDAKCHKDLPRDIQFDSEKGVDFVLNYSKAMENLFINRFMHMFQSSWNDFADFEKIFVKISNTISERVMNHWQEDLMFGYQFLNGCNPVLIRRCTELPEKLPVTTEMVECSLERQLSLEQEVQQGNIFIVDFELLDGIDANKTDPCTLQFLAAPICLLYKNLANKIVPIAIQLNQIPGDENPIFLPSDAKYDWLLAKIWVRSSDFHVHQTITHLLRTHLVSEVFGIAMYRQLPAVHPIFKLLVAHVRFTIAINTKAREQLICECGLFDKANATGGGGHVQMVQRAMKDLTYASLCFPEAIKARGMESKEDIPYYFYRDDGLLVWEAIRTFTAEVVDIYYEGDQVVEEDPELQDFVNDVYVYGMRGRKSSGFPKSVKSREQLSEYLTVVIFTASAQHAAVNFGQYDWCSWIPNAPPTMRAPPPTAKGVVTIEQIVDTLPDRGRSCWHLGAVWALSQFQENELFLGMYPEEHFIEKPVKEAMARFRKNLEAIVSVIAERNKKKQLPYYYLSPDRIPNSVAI

Prostaglandin E synthase = target: T2, Prostaglandin E synthase (Homo sapiens, UniProt O14684); assay: Inhibition of mPGES-1 in human IL-1beta-stimulated A549 cell microsomes assessed as reduction of PGE2 formation from PGH2 after 15 mins by RP-HPLC analysis; design: species or system Microsome
T2 sequence (O14684 whole entry): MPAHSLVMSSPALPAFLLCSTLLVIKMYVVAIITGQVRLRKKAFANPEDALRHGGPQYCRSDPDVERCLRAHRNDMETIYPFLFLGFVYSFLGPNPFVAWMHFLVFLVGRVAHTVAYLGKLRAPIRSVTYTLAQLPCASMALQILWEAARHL
In short: (§1)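 A549 cells in DMEM with 2% FCS for 16 h, induced with IL-1β (1 ng/mL) for 72 h, homogenized. Microsomal pellet (174 000 × g) diluted in 0.1 M potassium phosphate pH 7.4 with 2.5 mM glutathione, given compound or DMSO for 15 min. PGH₂ added (20 μM final), 1 min at 4 °C, stopped with FeCl₂/citric acid. PGE₂ by SPE and RP-HPLC (UV 195 nm), 11β-PGE₂ internal standard. Tested up to 10 μM; IC₅₀ reported only above 50% inhibition at 10 μM.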

[2] = target: Prostaglandin G/H synthase 1 (Ovis aries) (UniProt P05979); assay: Inhibition of ovine COX-1 mediated formation of 12-HHT from arachidonic acid assessed as remaining activity at 10 uM after 5 mins by HPLC analysis
[3] = target: T3, Polyunsaturated fatty acid 5-lipoxygenase (Homo sapiens) (UniProt P09917); assay: Inhibition of human recombinant 5-lipoxygenase-mediated product formation from arachidonic acid assessed as remaining activity at 10 uM after 5 to 10 mins by HPLC analysis
T3 sequence (whole entry): T1 sequence (P09917 whole entry)
In short: (§2)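 Human 5-LO expressed in E. coli BL21 (pT3-5LO) at 37 °C, purified and used at once. Enzyme (0.5 μg/mL in PBS/EDTA with 1 mM ATP) preincubated with compound 5–10 min at 4 °C, prewarmed 30 s at 37 °C, started with 2 mM CaCl₂ + 20 μM AA (±1 μM 13(S)-HpODE), 10 min at 37 °C, stopped with cold methanol, products by HPLC.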

[4] = target: T1, Polyunsaturated fatty acid 5-lipoxygenase; assay: Inhibition of human recombinant 5-lipoxygenase-mediated product formation from arachidonic acid after 5 to 10 mins by HPLC analysis; in short: as §2
[5] = Cytotoxicity in human polymorphonuclear leukocytes assessed as cell viability at 10 uM after 30 mins by MTT assay
[6] = target: Prostaglandin G/H synthase 2 (Homo sapiens) (UniProt P35354); assay: Inhibition of human recombinant COX-2 mediated formation of 12-HHT from arachidonic acid assessed as remaining activity at 10 uM after 5 mins by HPLC analysis
[7] = target: T1, Polyunsaturated fatty acid 5-lipoxygenase; assay: Inhibition of 5-lipoxygenase-mediated 5(S)-H(p)ETE formation in A23187-stimulated human PMNL incubated 10 mins prior to A23187 challenge
[8] = target: T4, Prostaglandin E synthase (Homo sapiens) (UniProt O14684); assay: Inhibition of mPGES-1 in human IL-1beta-stimulated A549 cell microsomes assessed as residual activity by measuring reduction of PGE2 formation from PGH2 at 10 uM after 15 mins by RP-HPLC analysis; conditions: Microsome; in short: as §1
T4 sequence (whole entry): T2 sequence (O14684 whole entry)

[9] = target: T3, Polyunsaturated fatty acid 5-lipoxygenase (Homo sapiens); assay: Selectivity ratio of IC50 for human recombinant 5-lipoxygenase in cell-free system to IC50 for 5-lipoxygenase-mediated 5(S)-H(p)ETE formation in A23187-stimulated PMNL

SMILES | IC50 [1] [nM] | IC50 (Prostaglandin E synthase) [nM] | Activity [2] [%] | Activity [3] [%] | IC50 [4] [nM] | Activity [5] | Activity [6] [%] | IC50 [7] [nM] | Activity [8] [%] | Ratio IC50 [9]
CCCC/C(=C\c1cc(OCCc2ccccc2)ccc1OCCc1ccccc1)C(=O)O | 900 | 1500 | 68 | 78.2 | > 10000 | Non-toxic | 94.4 | – | – | –
O=C(O)C(Sc1nc(OCCc2ccccc2)cc(OCCc2ccccc2)n1)c1ccccc1 (stereo not drawn) | 800 | 1200 | – | – | 4900 | – | – | – | – | –
CCCCC(Cc1ccc(OCCc2ccccc2)c(OCCc2ccccc2)c1)C(=O)O (stereo not drawn) | – | 2700 | 95.8 | 54 | > 10000 | Non-toxic | 86.4 | 6000 | – | –
CCCCC(Sc1nc(OCCCc2ccccc2)cc(OCCCc2ccccc2)n1)C(=O)O (stereo not drawn) | – | 2200 | – | – | 2700 | – | – | 900 | – | –
CCCCC(Sc1nc(OCCc2ccsc2)cc(OCCc2ccsc2)n1)C(=O)O (stereo not drawn) | – | 6500 | – | – | 9300 | – | – | 600 | – | –
CCCCC(Sc1nc(OCCCCc2ccccc2)cc(OCCCCc2ccccc2)n1)C(=O)O (stereo not drawn) | – | 900 | – | – | 2200 | – | – | 700 | – | –
CCCCC(Sc1nc(OCCc2ccc(C)cc2)cc(OCCc2ccc(C)cc2)n1)C(=O)O (stereo not drawn) | – | 900 | – | – | 3100 | – | – | 500 | – | –
CCCCC(Sc1nc(OCCC2CCCC2)cc(OCCC2CCCC2)n1)C(=O)O (stereo not drawn) | – | > 10000 | – | – | 6800 | – | – | 4000 | 90 | –
CCCCC(Sc1nc(OCCc2ccc([N+](=O)[O-])cc2)cc(OCCc2ccc([N+](=O)[O-])cc2)n1)C(=O)O (stereo not drawn) | – | 3700 | – | – | 2800 | – | – | 500 | – | –
CCCCC(Sc1nc(OCCc2ccc(C#N)cc2)cc(OCCc2ccc(C#N)cc2)n1)C(=O)O (stereo not drawn) | – | 5900 | – | – | 6600 | – | – | 700 | – | –
CCCC/C(=C\c1cc(OCCc2ccc(C(F)(F)F)cc2)ccc1OCCc1ccc(C(F)(F)F)cc1)C(=O)O | – | 3500 | 81 | 55.6 | > 10000 | Non-toxic | 102 | 300 | – | > 20
CCC(Sc1nc(OCCc2ccccc2)cc(OCCc2ccccc2)n1)C(=O)O (stereo not drawn) | 2800 | 7300 | – | – | 9000 | – | – | – | – | –
CCCCC(Sc1nc(OCCC2CCCCC2)cc(OCCC2CCCCC2)n1)C(=O)O (stereo not drawn) | – | 2400 | – | – | 9000 | – | – | 800 | – | –
CCCCC(Sc1nc(OCCC(C)C)cc(OCCC(C)C)n1)C(=O)O (stereo not drawn) | – | > 10000 | – | – | 6800 | – | – | 1200 | 54.5 | –
CCCCC(Sc1nc(OCCc2ccc(C(F)(F)F)cc2)cc(OCCc2ccc(C(F)(F)F)cc2)n1)C(=O)O (stereo not drawn) | – | 1900 | – | – | 2200 | – | – | 500 | – | –
CCCCC(Sc1cc(OCCc2ccccc2)cc(OCCc2ccccc2)c1)C(=O)O (stereo not drawn) | – | 4600 | 71.3 | – | 7200 | Non-toxic | 110 | 800 | – | –

SMILES | IC50 [1] [nM] | IC50 (Prostaglandin E synthase) [nM] | Activity [2] [%] | Activity [3] [%] | IC50 [4] [nM] | Activity [5] | Activity [6] [%] | IC50 [7] [nM] | Activity [8] [%] | Ratio IC50 [9]
CCCC/C(=C\c1cc(OCCc2ccccc2)cc(OCCc2ccccc2)c1)C(=O)O | – | 2800 | 81.4 | 62.7 | > 10000 | Non-toxic | 81.4 | 700 | – | –
CCCCC(Sc1nc(OCc2ccccc2)cc(OCc2ccccc2)n1)C(=O)O (stereo not drawn) | 1800 | 3800 | – | – | 5000 | – | – | – | – | –
CCCCC(Sc1nc(OCCc2ccc(OC)cc2)cc(OCCc2ccc(OC)cc2)n1)C(=O)O (stereo not drawn) | – | > 10000 | – | – | 7000 | – | – | 300 | 63.7 | > 20
CCCCC(Oc1cc(OCCc2ccccc2)cc(OCCc2ccccc2)c1)C(=O)O (stereo not drawn) | – | 3400 | 71.6 | – | > 10000 | Non-toxic | 92.5 | 600 | – | > 20
CCCCC(Sc1nc(OCCC2CCCCCC2)cc(OCCC2CCCCCC2)n1)C(=O)O (stereo not drawn) | – | > 10000 | – | 53.8 | > 10000 | – | – | 2400 | 62.4 | –
CCCC/C(=C\c1cccc(OCCc2ccccc2)c1OCCc1ccccc1)C(=O)O | 800 | 1100 | 86.8 | 91.3 | > 10000 | Non-toxic | 113 | – | – | –
CCCCC(Cc1ccc(OCCc2ccccc2)cc1OCCc1ccccc1)C(=O)O (stereo not drawn) | > 10000 | > 10000 | 99.1 | 85.6 | > 10000 | Non-toxic | 110 | – | 90.1 | –
CCCCC(Sc1nc(OCCc2ccccc2)cc(OCCc2ccccc2)n1)C(=O)O (stereo not drawn) | – | 1200 | – | – | 4700 | – | – | 600 | – | –
CCCCC(Cc1cccc(OCCc2ccccc2)c1OCCc1ccccc1)C(=O)O (stereo not drawn) | – | 3900 | 66.1 | – | 4900 | Non-toxic | 89.6 | 2100 | – | –
CCCCC(Cc1cc(OCCc2ccccc2)cc(OCCc2ccccc2)c1)C(=O)O (stereo not drawn) | – | 2400 | 78.7 | 80.3 | > 10000 | Non-toxic | 78.4 | 4700 | – | –
CCCCC(Cc1cc(OCCc2ccccc2)ccc1OCCc1ccccc1)C(=O)O (stereo not drawn) | 900 | 2400 | 63.8 | 65.5 | > 10000 | Non-toxic | 66.5 | – | – | –
CCCCC(Sc1nc(OCCc2ccc(OC(F)(F)F)cc2)cc(OCCc2ccc(OC(F)(F)F)cc2)n1)C(=O)O (stereo not drawn) | – | > 10000 | – | 56.4 | > 10000 | – | – | 500 | 88.3 | > 20
CCCC/C(=C\c1cc(OCc2ccc(C(F)(F)F)cc2)ccc1OCc1ccc(C(F)(F)F)cc1)C(=O)O | – | > 10000 | 82.6 | – | 4400 | Non-toxic | 102 | 200 | 55.1 | –
CCCCC(Sc1nc(OCCC2CC2)cc(OCCC2CC2)n1)C(=O)O (stereo not drawn) | – | 9600 | – | – | 9300 | – | – | 1200 | – | –
O=C(O)CSc1nc(OCCc2ccccc2)cc(OCCc2ccccc2)n1 | – | > 10000 | – | 57 | > 10000 | – | – | 7600 | – | –
CCCC/C(=C\c1cc(OCCC2CCCCC2)ccc1OCCC1CCCCC1)C(=O)O | – | 3400 | 76.4 | 73 | > 10000 | Non-toxic | 123 | 800 | – | –
